Experimental data from ChEMBL document CHEMBL1921783, “Hypoxia activated prodrugs of a 9-aza-anthrapyrazole derivative that has promising anticancer activity” (J Med Chem, 2011).
Structures can show the parent of a compound that is named as a salt. The source made the active and inactive calls. The rule behind the calls is not given here.

Legend:
[1] = biological target: DNA topoisomerase 2-alpha (Homo sapiens) (UniProt P11388); assay: Inhibition of DNA topoisomerase 2-mediated DNA fragmentation at 10 uM pretreated with 1% O2 for 2 hrs measured by gel electrophoresis analysis
Chain of DNA topoisomerase 2-alpha (Homo sapiens) (P11388 whole entry, the tested form may be a part): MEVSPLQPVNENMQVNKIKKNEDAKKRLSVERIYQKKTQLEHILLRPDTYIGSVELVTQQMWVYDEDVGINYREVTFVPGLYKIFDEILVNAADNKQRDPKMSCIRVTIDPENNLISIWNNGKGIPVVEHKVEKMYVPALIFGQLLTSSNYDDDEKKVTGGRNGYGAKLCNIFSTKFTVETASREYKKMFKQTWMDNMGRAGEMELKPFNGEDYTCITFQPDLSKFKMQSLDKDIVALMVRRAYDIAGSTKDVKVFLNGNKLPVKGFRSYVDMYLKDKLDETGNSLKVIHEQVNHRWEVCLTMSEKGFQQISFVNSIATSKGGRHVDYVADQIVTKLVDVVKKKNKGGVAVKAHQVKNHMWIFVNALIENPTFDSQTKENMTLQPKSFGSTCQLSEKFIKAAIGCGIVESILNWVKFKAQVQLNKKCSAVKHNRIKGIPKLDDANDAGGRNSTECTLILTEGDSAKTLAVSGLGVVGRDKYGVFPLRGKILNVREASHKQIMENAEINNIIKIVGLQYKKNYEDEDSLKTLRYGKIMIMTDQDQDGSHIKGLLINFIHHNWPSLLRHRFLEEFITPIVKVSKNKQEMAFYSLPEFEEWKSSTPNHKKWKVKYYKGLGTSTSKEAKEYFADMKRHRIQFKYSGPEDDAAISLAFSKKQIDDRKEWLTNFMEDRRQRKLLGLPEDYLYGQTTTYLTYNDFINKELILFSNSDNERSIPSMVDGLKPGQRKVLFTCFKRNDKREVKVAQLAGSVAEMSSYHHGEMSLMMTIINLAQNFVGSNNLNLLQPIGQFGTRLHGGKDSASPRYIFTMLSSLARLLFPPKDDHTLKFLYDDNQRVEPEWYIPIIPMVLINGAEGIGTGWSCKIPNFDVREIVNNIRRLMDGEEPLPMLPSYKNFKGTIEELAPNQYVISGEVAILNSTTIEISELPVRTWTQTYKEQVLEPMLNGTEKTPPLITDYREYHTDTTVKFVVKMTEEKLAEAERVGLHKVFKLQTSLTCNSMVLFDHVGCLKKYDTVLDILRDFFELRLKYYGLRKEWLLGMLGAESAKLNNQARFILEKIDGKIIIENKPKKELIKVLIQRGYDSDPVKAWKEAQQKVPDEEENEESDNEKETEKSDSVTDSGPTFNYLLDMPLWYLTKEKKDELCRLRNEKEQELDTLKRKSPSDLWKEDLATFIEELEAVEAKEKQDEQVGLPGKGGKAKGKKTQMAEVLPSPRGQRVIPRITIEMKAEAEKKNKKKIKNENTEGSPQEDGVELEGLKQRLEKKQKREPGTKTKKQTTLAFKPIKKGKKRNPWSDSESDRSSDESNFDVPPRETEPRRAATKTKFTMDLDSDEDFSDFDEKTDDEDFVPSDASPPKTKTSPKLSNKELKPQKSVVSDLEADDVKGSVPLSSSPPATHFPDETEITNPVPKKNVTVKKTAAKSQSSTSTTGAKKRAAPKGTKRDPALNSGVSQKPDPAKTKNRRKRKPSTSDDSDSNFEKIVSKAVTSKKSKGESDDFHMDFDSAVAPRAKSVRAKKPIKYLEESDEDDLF
How it was run: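 Before the Topo II assay, compound incubated with rat liver S-9 fraction in 1% O2 or normal air for 2 h at 37 °C. Proteins were precipitated with ethanol and the sample centrifuged; the supernatant was then tested for inhibition of Topo II DNA fragmentation by gel electrophoresis.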

[2] = test system: LoVo; assay: Cytotoxicity against human LoVo cells under hypoxic condition assessed as growth inhibition after 74 hrs by sulforhodamine B assay; type: functional, cell-based
How it was run: (§1)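 Cells grown in 96-well plates for 74 h across a range of test concentrations; growth measured by sulforhodamine B staining and IC50 taken as 50% inhibition of growth. Hypoxic arm held in an anaerobic chamber flushed with 95% N2/5% CO2; oxic arm in oxygen-rich conditions.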

[3] = test system: MCF7; assay: Cytotoxicity against doxorubicin-resistant human MCF7 cells under hypoxic condition assessed as growth inhibition after 74 hrs by sulforhodamine B assay; type: functional, cell-based; conditions: MCF7, 74 h; how it was run: as §1
[4] = test system: MCF7; assay: Cytotoxicity against doxorubicin-resistant human MCF7 cells under oxic condition assessed as growth inhibition after 74 hrs by sulforhodamine B assay; type: functional, cell-based; conditions: MCF7, 74 h; how it was run: as §1
[5] = test system: MCF7; assay: Cytotoxicity against doxorubicin-sensitive human MCF7 cells under hypoxic condition assessed as growth inhibition after 74 hrs by sulforhodamine B assay; type: functional, cell-based; conditions: MCF7, 74 h; how it was run: as §1
[6] = test system: MCF7; assay: Cytotoxicity against doxorubicin-sensitive human MCF7 cells under oxic condition assessed as growth inhibition after 74 hrs by sulforhodamine B assay; type: functional, cell-based; conditions: MCF7, 74 h; how it was run: as §1
[7] = biological target: DNA topoisomerase 2-alpha (Homo sapiens) (UniProt P11388); assay: Inhibition of DNA topoisomerase 2-mediated DNA fragmentation at 10 uM by gel electrophoresis analysis
How it was run: (§2)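 Topo II incubated with DNA and compound; products resolved by gel electrophoresis, with intact DNA as a single band and Topo II fragmentation giving multiple bands.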

[8] = biological target: Nucleic Acid; assay: Displacement of ethidium bromide from DNA by fluorometric analysis; type: nucleic-acid assay
How it was run: (§3)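 Fluorescence read-out of ethidium bromide displacement from DNA; IC50 is concentration reducing ethidium bromide binding by 50%; tested up to 50 μM.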

[9] = test system: LoVo; assay: Cytotoxicity against human LoVo cells under oxic condition assessed as growth inhibition after 74 hrs by sulforhodamine B assay; type: functional, cell-based; how it was run: as §1
[10] = test system: Nucleic Acid; assay: Binding affinity to DNA assessed as bathochromic shift by UV-spectroscopic analysis with compound pretreatment with CYP450; type: nucleic-acid assay
How it was run: (§4)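 UV absorbance scans of compound recorded with sequentially increasing DNA concentrations; binding judged from hypochromicity and bathochromic shift. CYP450 pretreatment where applicable: incubation with rat liver S-9 fraction in 1% O2, 2 h, 37 °C, proteins precipitated with ethanol, supernatant after centrifugation used.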

[11] = test system: Nucleic Acid; assay: Displacement of ethidium bromide from DNA at 50 uM by fluorometric analysis; type: nucleic-acid assay; how it was run: as §3
[12] = test system: Nucleic Acid; assay: Binding affinity to DNA assessed as increase in hypochromicity by UV-spectroscopic analysis without compound pretreatment with CYP450; type: nucleic-acid assay; how it was run: as §4
[13] = test system: Nucleic Acid; assay: Binding affinity to DNA assessed as increase in hypochromicity by UV-spectroscopic analysis with compound pretreatment with CYP450; type: nucleic-acid assay; how it was run: as §4
[14] = biological target: DNA topoisomerase 2-alpha (Homo sapiens) (UniProt P11388); assay: Inhibition of DNA topoisomerase 2-mediated DNA fragmentation at 50 uM by gel electrophoresis analysis; how it was run: as §2

| inhibition [1] | inhibition [7] | Activity [10] | Activity [11] | Activity [12] | Activity [13] | inhibition [14] | SMILES | IC50 [2] | IC50 [3] | IC50 [4] | IC50 [5] | IC50 [6] | IC50 [8] | IC50 [9] |
| --- | --- | --- | --- | --- | --- | --- | --- | --- | --- | --- | --- | --- | --- | --- |
| Active | Active | – | – | – | – | – | CN(C)CCNc1ccc2c3c(nn2CCN(C)C)-c2cnccc2C(=O)c13 | 3300 nM | 1200 nM | 1000 nM | 4000 nM | 900 nM | 6800 nM | 1300 nM |
| Active | – | Active | inactive | inactive | Active | inactive | C[N+](C)([O-])CCNc1ccc2c3c(nn2CC[N+](C)(C)[O-])-c2cnccc2C(=O)c13 | 1500 nM | 1300 nM | > 25000 nM | 5000 nM | > 25000 nM | – | > 25000 nM |
| – | – | – | – | – | – | – | O=C1c2c(O)ccc(O)c2C(=O)c2c(NCCNCCO)ccc(NCCNCCO)c21 [MITOXANTRONE HYDROCHLORIDE] | 900 nM | > 10000 nM | 4700 nM | 1000 nM | 100 nM | 4500 nM | 100 nM |
